XBP1 UPR activ: activators of adaptive arm of unfolded protein response (XBP1); CHO-XBP1 luciferase reporter, IRE1-XBP1 UPR activation, luminescence; percent of tunicamycin response, DMSO as zero; activation, % at 20 µM; 330,000 compounds, 0.33% hits; AID 463104;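 active = versus positive control, 20 µM dose yields 30% or more activation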;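 also: 100% = tunicamycin at 10 µg/mL and 0% = DMSO only wells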
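Material: CHO-XBP1 cells stably carrying IRE1-XBP1-driven luciferase reporter / Amount: 1000 cells per well / Compound: 20 µM, 1% DMSO / Times: 6 h treatment, 37 °C / Detection: luciferase luminescence / Measure: % activation of reporter signal versus tunicamycin and DMSO controls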
Mdm2-MdmX inh: inhibitors of human Mdm2/MdmX interaction | SaOS-2 split-luciferase Mdm2/MdmX complementation, luminescence | inhibition, % at 8 µM | 330,000 compounds, 3% hits | AID 485346;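 active = inhibition of at least 50% at 8 µM in the primary screen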
Exocytosis inh: blocks lytic granule exocytosis; TALL-104 LAMP-1 surface exposure, flow cytometry; cells stimulated with thapsigargin and PMA; inhibition, % at 10 µM; 360,000 compounds, 0.66% hits;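 active = inhibition above about 55%, limit read from the data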
ABHD5 PLIN5 PPI: inhibitors of human ABHD5-perilipin-5 interaction. 360,000 compounds, 0.78% hits. Split G. princeps luciferase complementation, luminescence, 4 h. inhibition, % at 4 µM;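 active = inhibition above the mean inhibition across every tested compound plus 3 SD, cut at about 22% in these data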;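 also: 0% = DMSO only wells and the 100% control is not disclosed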
Target sequence (Q00G26 whole entry, looked up): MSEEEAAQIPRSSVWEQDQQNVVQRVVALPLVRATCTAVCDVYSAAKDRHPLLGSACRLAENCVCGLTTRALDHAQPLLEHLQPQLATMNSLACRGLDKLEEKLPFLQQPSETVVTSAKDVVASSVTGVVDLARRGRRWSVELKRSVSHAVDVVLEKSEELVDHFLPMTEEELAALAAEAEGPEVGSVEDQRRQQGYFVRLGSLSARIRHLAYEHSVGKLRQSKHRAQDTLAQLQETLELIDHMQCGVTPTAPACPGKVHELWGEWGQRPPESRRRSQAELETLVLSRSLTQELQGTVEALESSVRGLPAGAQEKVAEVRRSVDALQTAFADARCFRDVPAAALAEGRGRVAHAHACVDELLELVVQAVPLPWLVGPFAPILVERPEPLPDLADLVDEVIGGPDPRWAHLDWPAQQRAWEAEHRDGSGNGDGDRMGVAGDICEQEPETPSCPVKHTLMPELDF
Target sequence (Q8WTS1 whole entry, looked up): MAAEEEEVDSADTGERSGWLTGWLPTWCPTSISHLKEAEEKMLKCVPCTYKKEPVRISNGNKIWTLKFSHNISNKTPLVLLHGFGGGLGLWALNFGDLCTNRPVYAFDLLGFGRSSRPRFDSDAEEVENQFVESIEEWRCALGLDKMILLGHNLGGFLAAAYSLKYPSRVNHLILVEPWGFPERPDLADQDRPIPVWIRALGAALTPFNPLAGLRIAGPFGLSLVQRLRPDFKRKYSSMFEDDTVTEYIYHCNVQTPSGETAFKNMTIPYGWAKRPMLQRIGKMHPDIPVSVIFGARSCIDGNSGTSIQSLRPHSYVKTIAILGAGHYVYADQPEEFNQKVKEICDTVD
CHOP UPR activ: activators of apoptotic arm of unfolded protein response (CHOP); activation, % at 10 µM; 330,000 compounds, 0.34% hits; CHO-CHOP luciferase reporter, UPR activation, luminescence; percent of tunicamycin response over DMSO baseline;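 active = at 10 µM dose, activation of 40% or more, normalized to positive control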;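 also: 100% = tunicamycin at 10 µg/mL and 0% = DMSO alone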
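System: CHO-CHOP luciferase reporter cell line | Buffer or medium: F12 medium containing 10% fetal bovine serum | Doses: One dose, 10 µM in 0.5% DMSO | Times: 6 h compound exposure at 37 °C after overnight seeding | Signal: Luciferase luminescence | Read-out: % activation vs tunicamycin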
Mdm2 MdmX conf: confirmation of human Mdm2/MdmX interaction inhibitors; shares compounds with Mdm2-MdmX inh; Mdm2-MdmX binding, luminescent assay; inhibition, % at 8 µM; 10,000 compounds, 55% hits; AID 489028; in the data active = inhibition above about 40%
FLuc counter: inhibits full-length luciferase, flagging false Mdm2/MdmX hits; inhibition, % at 8 µM; shares compounds with Mdm2-MdmX inh; 6,200 compounds, 77% hits; SaOS-2 full-length luciferase counterscreen, luminescence;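 active = mean inhibition at 8 µM reaching about 37%, which flags the compound as non-specific, limit read from the data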;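 also: p53-null SaOS-2 cells with luciferase driven by a doxycycline-inducible promoter; compound on cells about two nights before reading with doxycycline added after day one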
Numbers without * were called inactive; nt = no result shown. Compounds with a hit are over-represented: about 4% of the library has one in this group of screens.

SMILES	XBP1 UPR activ	Mdm2-MdmX inh	Exocytosis inh	ABHD5 PLIN5 PPI	CHOP UPR activ	Mdm2 MdmX conf	FLuc counter
O=c1c2cc(N3CCOCC3)ccc2[nH]c(=S)n1CCCN1CCN(c2ccccc2F)CC1	27	58*	nt	nt	14	32	nt
COc1ccc(C=C(C(=O)c2ccccc2)c2ccccc2)cc1	nt	nt	3	-3	nt	nt	nt
CCOC(=O)CSc1nnnn1-c1cc(OC)ccc1OC	-1	-8	1	-6	-1	nt	nt
CCNCc1cc(Cl)c(OCc2ccccc2)c(OCC)c1	-2	38	6	11	2	nt	nt
COc1ccccc1-c1c(C#N)c(N)nc2c1CCc1ccccc1-2	7	70*	16	-16	17	70*	53*
O=C(COC(=O)CNC(=O)c1ccccc1F)Nc1ncc(Cl)cc1Cl	-2	-26	1	4	-1	nt	nt
COc1ccc(C)cc1N(CC(=O)NCCSCc1cccc(Cl)c1)S(C)(=O)=O	-6	18	31	4	-1	nt	nt
CCc1nnc(NC(=O)C(NC(=O)c2ccccc2Cl)C(C)C)s1 (stereo not given)	1	-15	-4	-4	2	nt	nt
S=C(NCc1cccs1)Nc1cc(Cl)cc(Cl)c1	-4	61*	-26	-3	3	19	nt
CCOC(=O)c1ccc(-c2ccc(/C=N/NC(=O)CN(c3ccccc3Cl)S(C)(=O)=O)o2)cc1	-1	46	3	-1	12	nt	nt
N#C/C(=C\c1cc2c(cc1Br)OCO2)c1ccc(C(=O)O)cc1	-7	3	1	-2	0	nt	nt
CC(NC(=O)CSc1n[nH]c(=O)[nH]c1=O)C1CC2CCC1C2 (stereo not given)	0	-19	6	-2	4	nt	nt
Cc1cc(C)nc(N2C(=O)CC(C(=O)O)NC2=NCCc2c[nH]c3ccccc23)n1 (stereo not given)	-2	3	-3	5	0	nt	nt
Cc1ccc(Cn2nc(C)c(C(=O)NCC(c3ccc(F)cc3)N3CCOCC3)c2Cl)cc1 (stereo not given)	-2	0	22	11	-1	nt	nt
Cc1ccc(NC(=O)C2CCN(S(=O)(=O)c3cccs3)CC2)c(O)c1	-3	8	3	-3	0	nt	nt
CCN(CCNC(=O)c1ccc2nc(-c3ccccc3NC(C)=O)c(=O)[nH]c2c1)c1ccccc1	1	11	0	-9	0	nt	nt
CCC1=Nc2cc(C(=O)NCC3CCCO3)ccc2Sc2ccc(Cl)cc21 (stereo not given)	5	65*	10	-8	-1	55*	45*
CCc1ccc2nc(N(CCN(C)C)C(=O)/C=C/c3cccs3)sc2c1	3	51*	67*	5	0	21	nt
Cc1c(-c2ccc(OCCN3CCCCC3)cc2)c(=O)oc2ccc3ccccc3c12	nt	nt	-7	2	nt	nt	nt
CCN(CC)S(=O)(=O)c1cccc(NC(=O)CC2CCCC2)c1	2	0	-12	-4	2	nt	nt
COc1cccc(C(=O)N2CCSC2=S)c1	-1	3	10	-3	0	nt	nt
Cc1ccc(COc2ccc(/C=N/O)cc2)cc1	2	-154	-1	0	7	nt	nt
O=C(C1=C[C@H](c2ccccc2)C[C@H](OCCCCO)O1)N1CCN(Cc2ccccc2)CC1	-2	-9	0	-4	2	nt	nt
CC(C)c1ccc(C(=O)NCCCN2CCOCC2)cc1	0	-12	4	1	3	nt	nt
Cc1onc(-c2ccccc2Cl)c1C(=O)N1CCN(S(=O)(=O)c2ccc(F)c(F)c2)CC1	-6	15	-2	2	1	nt	nt
SMILES	XBP1 UPR activ	Mdm2-MdmX inh	Exocytosis inh	ABHD5 PLIN5 PPI	CHOP UPR activ	Mdm2 MdmX conf	FLuc counter
CCOc1cc2nc(-c3ccc(OC)c(OC)c3)nc(N3CCOCC3)c2cc1OC	5	53*	nt	nt	0	45*	83*
COc1ccc(-c2csc(N(CCCN(C)C)C(=O)c3ccccc3Cl)n2)cc1	1	71*	3	8	2	49*	84*
CC12CCC(=O)N1C(C(=O)OCC(=O)Nc1cc(S(=O)(=O)N3CCCCC3)ccc1Cl)CS2 (stereo not given)	-1	13	-4	-1	-1	nt	nt
CC(C)Cn1c(N)c(C(=O)CSc2cc(Cl)ccc2Cl)c(=O)n(C)c1=O	4	69*	nt	nt	5	-2	nt
CCN(CC)CCn1c(SCC(=O)Nc2cccc(OC)c2)nc2c(sc3ccccc32)c1=O	3	51*	69*	5	0	36	nt
N/C(Cc1ccc([N+](=O)[O-])cc1)=N\OC(=O)C(c1ccccc1)c1ccccc1	0	70*	0	-6	3	50*	79*
COc1ccc(C(C[N+](=O)[O-])c2c(-c3ccccc3)cc3ccccn23)cc1 (stereo not given)	-4	96*	-4	21	14	16	nt
CC(C)(C)N(Cc1cc2ccccc2[nH]c1=O)C(=O)C1CCCCC1	-2	62*	-2	6	-3	64*	89*
COc1ccc2nc(NC(=O)C3CCN(S(=O)(=O)c4cccc5nsnc45)CC3)sc2c1	-2	65*	2	6	3	66*	39*
O=C(c1ccc(S(=O)(=O)c2cccc(Cl)c2)c([N+](=O)[O-])c1)N1CCN(c2ccccn2)CC1	0	73*	7	-5	-2	68*	58*
CSc1nc(Oc2ccccc2)c2sccc2n1	-1	20	-3	-4	-4	nt	nt
COc1ccc(C(NC(=O)CC(C)C)c2c(O)ccc3ccccc23)cc1 (stereo not given)	-3	9	8	4	1	nt	nt
CCOC(=O)c1ccccc1NC(=O)Cn1c(-c2nonc2N)nc2ccccc21	11	61*	0	3	0	55*	77*
CNC(=O)c1cccnc1Nc1cccc(C(F)(F)F)c1	3	13	1	-3	-1	nt	nt
COC(=O)[C@H](CC(C)C)NC(=O)NCCCc1ccccc1	-1	-8	-3	-5	2	nt	nt
CC(C)n1cc(/C=C/c2cc[n+](C)cc2)c2ccccc21	-4	63*	-12	0	0	25	nt
N/C(=N\OC(=O)c1cccc(Cn2cc(C(F)(F)F)ccc2=O)c1)c1ccccc1	0	68*	-7	1	2	24	nt
COC(=O)[C@@]12CCCN1[C@H](c1ccc(-c3ccc(F)cc3)cc1)[C@H]1C(=O)N(C)C(=O)[C@H]12	-4	26	-9	15	-2	nt	nt
Cc1ccc(C(=O)CCC(=O)Nc2cccnc2)cc1C	0	21	0	-4	0	nt	nt
CN(c1ccc(OCC(=O)Nc2ccccc2C(=O)O)cc1)S(=O)(=O)c1ccc(Cl)cc1	-3	90*	-2	-4	0	40*	39*
